# Calls of active or inactive are those of the source. No cut-off for these calls is given here.
# What was measured:
# MOLM-14 [1] = experiment: Antiproliferative activity against human MOLM-14 cells harboring FLT3-D835Y mutant assessed as inhibition of cell growth incubated for 72 hrs by resazurin dye based assay; type: functional; conditions: MOLM-14, 72 h
# How it was run: (§1)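 Logarithmic-phase cells were seeded at 5000 per well and treated 24 h later, in triplicate, with various concentrations for 72 h. MOLM14 lines were grown in RPMI with 10 % FBS, and other lines per provider instructions, all at 37 °C and 5 % CO2. Resazurin was then added for 4–6 h and fluorescence read. GI50 was taken from percent growth versus DMSO control, fitted with a variable-slope normalized-response model; at least three runs.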
# [2] = Cytotoxicity against HEK293 cells lacking FLT3 activating mutations assessed as inhibition of cell growth incubated for 72 hrs by resazurin dye based assay; type: toxicity; conditions: human; how it was run: as §1
# [3] = molecular target: T1, Receptor-type tyrosine-protein kinase FLT3 (Homo sapiens, UniProt P36888); experiment: Inhibition of FLT3 (unknown origin) by bioluminescent ADP-Glo assay
# T1 sequence (P36888 whole entry): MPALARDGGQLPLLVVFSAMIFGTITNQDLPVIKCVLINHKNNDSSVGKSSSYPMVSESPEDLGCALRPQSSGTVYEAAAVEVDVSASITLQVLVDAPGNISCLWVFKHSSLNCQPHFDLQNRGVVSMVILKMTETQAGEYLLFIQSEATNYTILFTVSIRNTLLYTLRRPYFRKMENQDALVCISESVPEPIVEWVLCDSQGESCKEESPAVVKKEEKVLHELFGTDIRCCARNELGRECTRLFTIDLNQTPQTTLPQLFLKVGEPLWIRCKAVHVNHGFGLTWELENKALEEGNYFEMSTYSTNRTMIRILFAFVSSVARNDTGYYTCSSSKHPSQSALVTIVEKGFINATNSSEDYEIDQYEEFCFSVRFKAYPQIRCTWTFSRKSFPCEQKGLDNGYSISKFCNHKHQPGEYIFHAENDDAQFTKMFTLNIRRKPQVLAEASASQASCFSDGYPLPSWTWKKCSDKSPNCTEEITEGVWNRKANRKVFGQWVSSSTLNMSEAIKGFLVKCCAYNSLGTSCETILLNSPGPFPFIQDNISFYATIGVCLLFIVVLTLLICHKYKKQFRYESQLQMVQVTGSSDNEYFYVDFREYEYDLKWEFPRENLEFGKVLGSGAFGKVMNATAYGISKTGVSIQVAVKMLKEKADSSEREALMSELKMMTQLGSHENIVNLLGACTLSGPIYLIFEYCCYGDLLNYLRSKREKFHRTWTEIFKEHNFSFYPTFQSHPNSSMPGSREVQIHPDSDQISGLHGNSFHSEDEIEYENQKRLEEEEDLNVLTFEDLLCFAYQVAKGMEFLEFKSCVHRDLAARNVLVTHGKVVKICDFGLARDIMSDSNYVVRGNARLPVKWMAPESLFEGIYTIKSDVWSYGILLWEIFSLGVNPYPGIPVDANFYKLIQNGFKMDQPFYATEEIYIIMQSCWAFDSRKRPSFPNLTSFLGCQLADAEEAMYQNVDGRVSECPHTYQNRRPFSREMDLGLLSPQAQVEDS
# MOLM-14 [4] = type: functional, cell-based; conditions: Homo sapiens, MOLM-14, 72 h
# MDA-MB-231 = experiment: Antiproliferative activity against human MDA-MB-231 cells lacking FLT3 activating mutations assessed as inhibition of cell growth incubated for 72 hrs by resazurin dye based assay; type: functional; conditions: MDA-MB-231, 72 h; how it was run: as §1
# K562 = experiment: Antiproliferative activity against human K562 cells assessed as inhibition of cell growth incubated for 72 hrs by resazurin dye based assay; type: functional; conditions: K562, 72 h; how it was run: as §1
# MOLM-14 [5] = experiment: Inhibition of ERK phosphorylation in human MOLM-14 cells harboring FLT3 D835Y mutant at 10 times IC50 incubated for 2 hrs by Western blot analysis relative to control; type: cell-based
# MOLM-14 [6] = experiment: Antiproliferative activity against human MOLM-14 cells assessed as inhibition of cell growth incubated for 72 hrs by resazurin dye based assay; type: functional; conditions: MOLM-14, 72 h; how it was run: as §1
# MOLM-14 [7] = experiment: Inhibition of ERK phosphorylation in human MOLM-14 cells at 1 times IC50 incubated for 2 hrs by Western blot analysis; type: cell-based
# [8] = molecular target: High affinity nerve growth factor receptor (Homo sapiens) (UniProt P04629); experiment: Inhibition of TRKA (unknown origin) at 4.5 nM incubated for 1 hr by KINOMEscan analysis relative to control
# High affinity nerve growth factor receptor (Homo sapiens), sequence (P04629 33-796 limits assumed): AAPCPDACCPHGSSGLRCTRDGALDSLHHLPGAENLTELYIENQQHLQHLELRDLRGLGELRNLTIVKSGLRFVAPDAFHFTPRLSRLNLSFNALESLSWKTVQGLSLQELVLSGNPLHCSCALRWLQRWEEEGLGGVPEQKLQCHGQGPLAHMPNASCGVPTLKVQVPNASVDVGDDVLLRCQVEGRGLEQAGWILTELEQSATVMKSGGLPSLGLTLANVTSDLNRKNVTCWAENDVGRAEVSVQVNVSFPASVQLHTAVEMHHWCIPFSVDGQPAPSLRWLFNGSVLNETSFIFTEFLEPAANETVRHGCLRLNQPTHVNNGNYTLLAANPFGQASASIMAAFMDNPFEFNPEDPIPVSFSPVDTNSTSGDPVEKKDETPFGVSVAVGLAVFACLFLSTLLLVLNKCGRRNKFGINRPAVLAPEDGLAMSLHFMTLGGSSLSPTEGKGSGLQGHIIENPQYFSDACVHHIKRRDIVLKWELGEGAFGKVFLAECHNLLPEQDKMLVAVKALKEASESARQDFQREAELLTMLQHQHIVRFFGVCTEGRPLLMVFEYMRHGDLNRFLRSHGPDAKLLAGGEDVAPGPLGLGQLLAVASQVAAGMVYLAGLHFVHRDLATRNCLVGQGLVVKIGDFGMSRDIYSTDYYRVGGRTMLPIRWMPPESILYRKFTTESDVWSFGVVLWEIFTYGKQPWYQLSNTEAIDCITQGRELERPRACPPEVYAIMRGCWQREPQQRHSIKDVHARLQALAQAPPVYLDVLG
# How it was run: (§2)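 Competition binding panel: DNA-tagged kinases combined with beads carrying immobilized biotinylated ligand and test compound in binding buffer (20 % SeaBlock, 0.17x PBS, 0.05 % Tween 20, 6 mM DTT). Compound diluted from 100x DMSO stocks. Incubated 1 h at room temperature with shaking, then washed. Bound kinase eluted with non-biotinylated ligand for 30 min. Kinase in eluate quantified by qPCR.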
# [9] = molecular target: Receptor-type tyrosine-protein kinase FLT3 (Homo sapiens) (UniProt P36888); conditions: dose 4.5 nM, time 1.0 hrs
# MOLM-14 [10] = type: cell-based; conditions: Homo sapiens, time 2.0 hrs
# MOLM-14 [11] = experiment: Inhibition of ERK phosphorylation in human MOLM-14 cells at 10 times IC50 incubated for 2 hrs by Western blot analysis relative to control; type: cell-based
# [12] = molecular target: Mast/stem cell growth factor receptor Kit (Homo sapiens, UniProt P10721); experiment: Binding affinity to KIT (unknown origin) at 4.5 nM incubated for 1 hr by KINOMEscan analysis; conditions: 0.0045 µM; how it was run: as §2
# Mast/stem cell growth factor receptor Kit, sequence (P10721 whole entry): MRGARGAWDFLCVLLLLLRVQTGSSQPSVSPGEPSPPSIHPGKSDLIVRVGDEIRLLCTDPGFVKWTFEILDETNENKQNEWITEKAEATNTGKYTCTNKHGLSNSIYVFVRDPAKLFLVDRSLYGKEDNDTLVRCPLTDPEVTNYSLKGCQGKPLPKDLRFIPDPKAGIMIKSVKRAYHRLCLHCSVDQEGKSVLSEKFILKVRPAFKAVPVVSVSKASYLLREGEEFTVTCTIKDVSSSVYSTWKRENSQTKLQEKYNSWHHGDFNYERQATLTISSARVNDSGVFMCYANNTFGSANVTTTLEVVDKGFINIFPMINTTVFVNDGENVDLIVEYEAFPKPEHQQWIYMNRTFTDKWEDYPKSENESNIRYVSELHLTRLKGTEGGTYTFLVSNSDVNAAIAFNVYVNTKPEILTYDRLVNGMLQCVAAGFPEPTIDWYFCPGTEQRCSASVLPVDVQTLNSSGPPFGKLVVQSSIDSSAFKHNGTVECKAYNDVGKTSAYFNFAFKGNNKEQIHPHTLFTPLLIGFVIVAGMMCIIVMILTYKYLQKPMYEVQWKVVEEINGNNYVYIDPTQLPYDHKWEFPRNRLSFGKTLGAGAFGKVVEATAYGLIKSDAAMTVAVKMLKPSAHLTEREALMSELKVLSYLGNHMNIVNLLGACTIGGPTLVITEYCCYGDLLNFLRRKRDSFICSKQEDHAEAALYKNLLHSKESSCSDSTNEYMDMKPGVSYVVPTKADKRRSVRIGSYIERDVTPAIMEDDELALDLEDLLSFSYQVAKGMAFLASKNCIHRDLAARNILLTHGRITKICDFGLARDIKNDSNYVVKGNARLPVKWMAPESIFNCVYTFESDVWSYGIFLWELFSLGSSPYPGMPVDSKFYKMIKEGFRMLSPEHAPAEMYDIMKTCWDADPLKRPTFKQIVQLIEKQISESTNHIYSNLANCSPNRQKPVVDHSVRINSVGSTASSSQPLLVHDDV
# MOLM-14 [13] = experiment: Inhibition of ERK phosphorylation in human MOLM-14 cells harboring FLT3 D835Y mutant at 1 times IC50 incubated for 2 hrs by Western blot analysis; type: cell-based
IC50 (MOLM-14 [1]) [µM],IC50 [3] [µM],IC50 (MOLM-14 [4]) [µM],IC50 (MDA-MB-231) [µM],IC50 (K562) [µM],IC50 (MOLM-14 [6]) [µM],inhibition [8] [%],inhibition [9] [%],SMILES,IC50 at 72 h [2] [µM],inhibition (MOLM-14 [5]) [%],inhibition (MOLM-14 [7]),inhibition (MOLM-14 [10]),inhibition (MOLM-14 [11]) [%],inhibition (INH) [12],inhibition (MOLM-14 [13])
0.0439,0.0946,0.13,> 1,> 1,,,,COc1cc(Nc2cccc(-c3cnc4cc(-c5ccc(S(C)(=O)=O)cc5)ccn34)n2)cc(OC)c1OC,> 1,,,,,,
0.00316,0.00794,0.00834,> 1,> 1,0.00455,> 65,> 65,Cn1cc(-c2ccn3c(-c4cccc(Nc5ccc(S(C)(=O)=O)cc5)n4)cnc3c2)cn1,> 1,100,Active,Active,100,Not Active,Active
0.00464,0.00663,0.014,> 1,0.969,0.00249,,,COc1ccc(Nc2cccc(-c3cnc4cc(-c5cnn(C)c5)ccn34)n2)cc1OC,> 1,,,,,,
0.265,0.288,0.412,> 1,> 1,0.154,,,Cn1cc(-c2ccn3c(-c4cccc(Nc5cccc(C(C)(C)C)c5)n4)cnc3c2)cn1,0.993,,,,,,

# Reference: ChEMBL document CHEMBL5528013 (Eur J Med Chem, 2024)
